High-throughput results as filed in PubChem.
Arrestin-AP2 inh = inhibitors of beta-arrestin/AP2 binding, primary screen, biochemical, GPCR trafficking, flow cytometry; beta-arrestin 1 C-terminal peptide binding to AP2 beta2-adaptin appendage (human); FITC-arrestin peptide / GST-AP2 beads; AP2 beta2 appendage carries R879A mutation; inhibition, % at 10 µM; hit rate 0.31% among 340,000; AID 504490, 2011;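 active = inhibition above a set limit, near 3 SD of compounds lacking own fluorescence, cut at about 54% in these data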;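 also: plate controls were DMSO wells for no effect and 5 µM unlabelled arrestin peptide for full effect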
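System: GST-AP2 R879A glutathione beads. Medium: PBS with 0.05% Tween 20 and 0.1% BSA. Also added: FITC-arrestin peptide, 50 nM. Incubation: 12 min plus 1 h, RT. Measured by: high-throughput flow cytometry of beads, ex 488, em 535 nm. Evaluation: percent drop in bead-associated FITC signal.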
hiPSC survival = enhancers of single-cell hiPSC survival, primary screen, ATPlite luminescence. hit rate 0.044% among 360,000. AID 602274, 2012. 100% = ROCK inhibitor wells, 0% = DMSO. survival enhancement, % at 20 µM; in the data active = survival enhancement above about 18%;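 also: cells exposed to compounds for 16 hours before the ATP read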
GRIN3A LBD mod = binders of NR3A ligand-binding domain, primary screen, biophysical, differential scanning fluorimetry, uHTS | NR3A LBD differential scanning fluorimetry, Tm shift; 0% = protein alone, 100% = glycine-bound protein | Tm shift relative to glycine control, % at 25 µM | hit rate 2.5% among 340,000 | AID 1259313, 2017;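 active = melting temperature shift of at least 10% of the positive control shift, at one fixed dose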
Cardio protect = cardioprotection against H2O2-induced cell death, primary screen, uHTS, H9c2 cells, ATPLite luminescence. H9c2 cardiomyocytes, H2O2 injury protection, 2 h. protection from H2O2 cell death, % at 20 µM. hit rate 0.63% among 360,000. AID 588492, 2011;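 active = compounds giving at least 50% protection of heart cells from peroxide-induced death in the single-dose screen, raw or plate-pattern-corrected value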;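 also: 0% = DMSO wells with peroxide and 100% = DMSO wells without peroxide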
SENP1 inh = human SENP1 catalytic domain inhibitors, primary screen, biochemical, FRET, uHTS; Sentrin-specific protease 1 (Homo sapiens), Q9P0U3; recombinant SENP1 catalytic domain, CyPet-SUMO1-YPet FRET cleavage; inhibition, % at 10 µM; hit rate 0.21% among 360,000; AID 624204, 2012;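 active = inhibition at least 30% at 10 µM, raw YFP signal under a set limit, fluorescence ratio 0.5 to 1.5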;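 also: 0% = enzyme with DMSO and 100% = no enzyme wells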
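Test system: hSENP1 catalytic domain, recombinant; Amount: 20 pM final SENP1 enzyme; Medium: Tris pH 8 buffer plus EDTA, NaCl, BME, BSA, NP40, catalase; Schedule: 50 min enzyme reaction, room temperature, light-protected; Technique: FRET fluorescence in CFP and YFP emission channels; Controls: no-enzyme wells low, DMSO-plus-enzyme wells high control.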
FAS-TE inh = FAS thioesterase domain inhibitors, primary screen, biochemical, fluorescence intensity, uHTS. inhibition, % at 15 µM. Fatty acid synthase (Homo sapiens), P49327. AID 602261, 2012. recombinant FAS-TE, OMFH fluorogenic substrate, fluorescence endpoint. hit rate 0.67% among 360,000;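 active = compounds whose normalised, plate-corrected inhibition of enzyme fluorescence in the single-dose primary screen is 50% or more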;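 also: 0% = DMSO with enzyme and 100% = substrate without enzyme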
Target sequence (P49327 whole entry, looked up, the tested form may be a part): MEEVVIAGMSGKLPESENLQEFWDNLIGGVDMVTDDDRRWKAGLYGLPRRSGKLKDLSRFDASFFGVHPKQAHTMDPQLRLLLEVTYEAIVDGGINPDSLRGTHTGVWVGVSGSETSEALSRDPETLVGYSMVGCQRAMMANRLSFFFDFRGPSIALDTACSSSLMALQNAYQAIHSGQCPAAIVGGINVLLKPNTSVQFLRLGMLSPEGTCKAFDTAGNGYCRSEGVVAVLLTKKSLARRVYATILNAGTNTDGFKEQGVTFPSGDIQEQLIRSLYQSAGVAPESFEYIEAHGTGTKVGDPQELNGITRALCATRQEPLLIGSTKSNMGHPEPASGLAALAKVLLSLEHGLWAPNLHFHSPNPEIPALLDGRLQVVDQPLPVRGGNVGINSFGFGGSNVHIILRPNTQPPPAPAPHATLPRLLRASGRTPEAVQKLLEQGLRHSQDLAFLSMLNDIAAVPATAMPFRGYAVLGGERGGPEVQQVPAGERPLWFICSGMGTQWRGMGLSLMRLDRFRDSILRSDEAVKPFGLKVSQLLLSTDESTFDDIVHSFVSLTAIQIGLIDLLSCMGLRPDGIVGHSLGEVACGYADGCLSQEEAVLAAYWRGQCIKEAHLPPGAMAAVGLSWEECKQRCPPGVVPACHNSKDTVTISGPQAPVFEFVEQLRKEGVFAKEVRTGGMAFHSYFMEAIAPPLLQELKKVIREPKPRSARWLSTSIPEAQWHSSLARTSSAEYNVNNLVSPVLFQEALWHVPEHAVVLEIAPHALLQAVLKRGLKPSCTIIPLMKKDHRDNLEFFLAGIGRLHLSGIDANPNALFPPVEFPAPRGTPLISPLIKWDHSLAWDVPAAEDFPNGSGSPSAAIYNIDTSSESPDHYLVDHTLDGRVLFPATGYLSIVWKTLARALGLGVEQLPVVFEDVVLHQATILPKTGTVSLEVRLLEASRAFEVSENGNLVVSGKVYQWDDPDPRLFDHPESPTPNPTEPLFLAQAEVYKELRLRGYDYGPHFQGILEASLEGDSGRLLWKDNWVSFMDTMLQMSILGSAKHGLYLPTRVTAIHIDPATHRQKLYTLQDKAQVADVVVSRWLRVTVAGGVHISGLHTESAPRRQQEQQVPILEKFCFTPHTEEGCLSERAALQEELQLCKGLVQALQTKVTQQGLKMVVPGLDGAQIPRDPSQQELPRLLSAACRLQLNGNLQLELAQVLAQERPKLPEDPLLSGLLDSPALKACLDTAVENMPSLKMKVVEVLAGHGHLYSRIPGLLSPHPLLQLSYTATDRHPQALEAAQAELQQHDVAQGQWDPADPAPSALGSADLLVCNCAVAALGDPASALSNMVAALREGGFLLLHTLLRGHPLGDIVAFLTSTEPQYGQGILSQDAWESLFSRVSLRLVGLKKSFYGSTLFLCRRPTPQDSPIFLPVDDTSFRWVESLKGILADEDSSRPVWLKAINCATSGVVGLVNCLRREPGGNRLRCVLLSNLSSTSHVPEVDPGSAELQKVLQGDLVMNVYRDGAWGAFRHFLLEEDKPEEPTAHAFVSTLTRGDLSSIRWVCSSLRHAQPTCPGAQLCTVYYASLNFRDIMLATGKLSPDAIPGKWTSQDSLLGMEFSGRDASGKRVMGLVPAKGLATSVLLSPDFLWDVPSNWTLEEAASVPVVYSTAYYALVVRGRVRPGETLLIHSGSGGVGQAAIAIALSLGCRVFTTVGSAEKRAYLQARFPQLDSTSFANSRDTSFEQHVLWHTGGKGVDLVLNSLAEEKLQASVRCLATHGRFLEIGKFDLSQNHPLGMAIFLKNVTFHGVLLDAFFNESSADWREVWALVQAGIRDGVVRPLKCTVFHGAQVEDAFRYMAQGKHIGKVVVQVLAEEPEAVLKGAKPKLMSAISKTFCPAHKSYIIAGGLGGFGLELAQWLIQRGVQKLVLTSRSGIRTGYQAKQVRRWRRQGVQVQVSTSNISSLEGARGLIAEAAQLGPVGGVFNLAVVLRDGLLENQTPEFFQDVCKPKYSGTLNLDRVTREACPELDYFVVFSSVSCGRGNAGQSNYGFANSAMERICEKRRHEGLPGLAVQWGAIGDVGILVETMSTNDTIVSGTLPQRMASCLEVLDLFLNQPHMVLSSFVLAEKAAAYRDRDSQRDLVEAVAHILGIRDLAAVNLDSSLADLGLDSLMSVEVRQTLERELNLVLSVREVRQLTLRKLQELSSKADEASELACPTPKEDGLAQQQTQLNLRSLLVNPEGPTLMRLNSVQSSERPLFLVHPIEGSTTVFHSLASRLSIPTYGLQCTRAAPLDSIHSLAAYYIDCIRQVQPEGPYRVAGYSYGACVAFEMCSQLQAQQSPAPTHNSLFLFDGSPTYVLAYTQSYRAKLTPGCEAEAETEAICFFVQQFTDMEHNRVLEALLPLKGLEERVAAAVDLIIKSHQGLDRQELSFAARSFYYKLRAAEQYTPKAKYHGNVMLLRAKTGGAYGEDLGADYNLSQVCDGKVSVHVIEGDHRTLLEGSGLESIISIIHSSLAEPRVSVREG
Starred values were filed as active, the others as inactive; · = no result given. Sampled rows, rich in hits. Any-hit rate of the full collection: about 4%.

SMILES | Arrestin-AP2 inh | hiPSC survival | GRIN3A LBD mod | Cardio protect | SENP1 inh | FAS-TE inh
O=C(c1ccco1)N1CCN(CCCCN2C(=O)c3ccccc3C2=O)CC1 | 2.1 | -1.4 | -5.5 | -3.5 | 0.9 | -6.3
O=C1CCC(c2ccccc2)c2ccccc21 (configuration not stated) | 17.2 | -0.1 | 1.4 | 4.4 | 1.2 | 5.7
CCCCNC(=S)N(C)/N=C/c1c(F)c(F)c(F)c(F)c1F | 7.3 | 0.4 | 20.5* | -8.9 | 1.8 | 30.9
O=C(NC(NC(=S)Nc1ccccc1Cl)C(Cl)(Cl)Cl)c1cccc(Cl)c1 (configuration not stated) | -2.6 | -0.1 | 12.6* | -12.6 | -3.4 | 21.9
Cc1cc(-c2ccc([N+](=O)[O-])cc2)nc2ccccc12 | 15.7 | -0.5 | -2.4 | -19.8 | -1.9 | 33.9
COc1cccc(C2CC(=O)N3CN(c4cccc(Cl)c4C)CSC3=C2C#N)c1OC (configuration not stated) | 8.7 | 27.1* | -27.8 | 6.8 | -23.0 | 3.1
CS(=O)(=O)Nc1ccc(C(=O)Nc2ccc3ccccc3c2)cc1 | 39.3 | -0.6 | 30.8* | 0.6 | 1.1 | -3.4
CCOc1ccccc1NC(=O)c1nnn(CC(=O)Nc2cc(C)cc(C)c2)c1N | -6.7 | 0.0 | 12.8* | -0.1 | 1.2 | -1.9
O=C(c1ccccc1)c1ccc2nc(N3CCN(C(=O)c4ccco4)CC3)c3nncn3c2c1 | 6.9 | -0.5 | -1.4 | 83.6* | -2.5 | 17.7
C=CCn1c(CNc2ccccc2)nnc1SCC(=O)N/N=C/c1ccc(O)cc1O | -2.9 | -1.2 | 3.0 | 85.1* | -8.6 | 0.4
O=C(NCc1cccs1)c1ccc2sc(C3=C[C@@H](O)[C@@H](O)[C@@H](CO)O3)nc2c1 | · | -1.6 | · | 2.1 | 3.1 | -8.7
COC(=O)C[C@H]1C=C[C@H](NC(=O)C2CCOCC2)[C@@H](CO)O1 | · | · | · | · | 4.1 | ·
COc1ccc(NC(=O)CCCc2nc3ccccc3c(=O)[nH]2)cc1Cl | 0.5 | 1.9 | -21.6 | 57.4* | 0.3 | -1.8
CNc1nc(Cl)c(SC)c(NCc2cccc(OC)c2)n1 | 1.4 | 0.0 | 17.3* | -5.4 | -2.4 | 13.8
CCOC(=O)[C@]12CCCC=C1N(Cc1ccc(Cl)cc1Cl)C(=O)[C@H](CC(=O)NCCc1ccccc1OC)C2 | · | 0.7 | · | · | -5.7 | 20.5
CCN(CC(=O)Nc1ccc(OC)cc1)C(=O)c1cc([N+](=O)[O-])ccc1N1CCOCC1 | 2.0 | -0.3 | 1.7 | 6.0 | -0.2 | 28.1
CC(=O)NCCNc1nc2cc(-c3ccc4c(ccn4C)c3)sc2c(=O)n1C | · | -1.3 | · | 7.2 | -0.8 | -2.8
COc1ccc(NS(=O)(=O)c2ccc(N/N=C(\C)c3ccncc3)c([N+](=O)[O-])c2)cc1 | -6.6 | 2.4 | 21.3* | -14.3 | -4.0 | 47.1
Oc1ccc(Cl)cc1Cc1cc(Cl)ccc1O | 13.5 | -1.3 | 17.2* | -42.4 | 0.6 | 18.6
COc1cc(/C=N/n2c(C)nc3ccccc3c2=O)ccc1O | 2.4 | -0.4 | -1.8 | 3.5 | 2.1 | -2.2
NC(=O)c1ccc(NC(=O)Nc2ccc3c(c2)OCO3)cc1 | 3.0 | 0.8 | 13.0* | -0.5 | 0.0 | -3.2
Cc1ccc(S(=O)(=O)NCC(=O)N(c2ccccc2)C(C(=O)NCc2ccccc2)c2ccco2)cc1 (configuration not stated) | 16.8 | -1.8 | -2.2 | 58.1* | 2.6 | 16.3
Cc1ccc(/C=N/NS(=O)(=O)c2ccccc2)o1 | 0.9 | -0.1 | 21.3* | -0.2 | 0.4 | -9.5
O=C(C[C@@H]1CC[C@H](NC(=O)Cc2ccccn2)[C@@H](CO)O1)NCCc1ccccc1 | · | · | · | · | -0.9 | ·
COc1ccc(C(=O)O/N=C(\N)c2ccccn2)cc1 | -3.3 | -0.2 | 0.4 | -18.7 | 5.4 | -5.1
SMILES | Arrestin-AP2 inh | hiPSC survival | GRIN3A LBD mod | Cardio protect | SENP1 inh | FAS-TE inh
COC(=O)c1ccc(NC(=O)Nc2ccc([N+](=O)[O-])cc2)cc1 | -2.6 | 2.6 | 34.0* | -8.8 | 1.3 | 17.8
CCOC(=O)c1nn(-c2ccc(Cl)cc2)c2nnc(Cc3ccc(C)cc3)c(=O)n12 | 2.6 | 0.1 | 13.4* | 4.1 | 0.7 | 16.4
O=C(N/N=C/c1c[nH]c2ccccc12)c1cc(-c2ccc3ccccc3c2)n[nH]1 | 13.2 | -3.7 | 40.6* | 14.7 | -4.0 | 18.9
O=C(COc1ccccc1)NCC(=O)N/N=C/c1ccc(O)cc1O | 6.3 | 0.5 | -0.9 | 60.2* | -1.6 | -1.6
CCOC(=O)c1cccc(NC(=O)c2ccc(NC(=O)c3ccco3)cc2)c1 | 29.0 | -0.4 | 31.1* | 28.2 | 1.3 | 2.3
COc1cccc(OC)c1NC(=O)c1ccc(-c2cc(Cl)ccc2Cl)o1 | · | -1.3 | · | 0.6 | 0.7 | 16.6
CCc1nnc(SCC(=O)Nc2ccc(NC(C)=O)cc2)n1-n1cccc1 | 6.7 | -0.4 | 18.1* | -2.9 | 2.3 | -8.5
O=c1cc(-c2ccc(O)cc2)oc2cc(O)cc(O)c12 | -9.4 | -2.5 | 17.4* | 15.7 | -4.6 | 2.8
Cc1cc(-n2c(SCC(=O)Nc3ccc(Br)cc3)nc3n[nH]c(C)c3c2=N)ccc1Cl | -1.7 | -0.4 | 19.8* | 6.7 | 2.0 | -0.8
Nc1nonc1-n1nnc(C(=O)N/N=C/c2ccccc2)c1CSc1ccc(Cl)cc1 | -6.2 | -1.2 | 29.7* | -5.6 | 1.0 | -2.8
O=C(Nc1cccnc1)c1ccc(N2CCOCC2)c([N+](=O)[O-])c1 | 8.4 | 0.8 | 0.5 | -2.2 | 1.6 | -2.5
CC(=O)c1cccc(NC(=O)C(C)OC(=O)Cc2n[nH]c(=O)c3ccccc23)c1 (configuration not stated) | -5.4 | -0.2 | -0.9 | 76.6* | 1.1 | -0.5
CCN(CC)CCCn1c2c(c(SCC(=O)Nc3cccc(C(C)=O)c3)nc1=O)CCC2 | 23.7 | -0.3 | 1.4 | 18.7 | -0.8 | -7.8
CC(C)c1ccc(CN2CCC2(C)C(=O)Nc2cccc(Oc3ccccc3)c2)cc1 (configuration not stated) | · | -1.9 | · | -11.8 | 1.5 | 29.2
NC(=O)c1c(NC(=O)c2ccccc2F)sc2c1CCC2 | · | -3.5 | · | -4.2 | -10.1 | 7.2
Cc1ccc(O)c(-c2cc(C(=O)Nc3ccc(S(=O)(=O)Nc4nc(C)cc(C)n4)cc3)[nH]n2)c1 | 19.3 | -1.3 | 29.9* | 2.8 | 2.7 | -6.1
